Measurements reported in ChEMBL document CHEMBL3877308, “Design, synthesis and in vitro biological evaluation of oligopeptides targeting E. coli type I signal peptidase (LepB)” (Bioorg Med Chem, 2017).
Converted amounts (≈) assume the structure as drawn. Each block holds one compound with its values, some of them ahead of it.

Assays:
Signal peptidase I = Signal peptidase I (Escherichia coli K-12, UniProt P00803); experiment: Inhibition of full length Escherichia coli His6-tagged LepB expressed in Escherichia coli C43(DE3) using dabcyl-VEVGGTATAGAFSRPGLE-(EDANS) as substrate preincubated for 10 mins followed by substrate addition measured for 2 hrs by FRET assay
Sequence of Signal peptidase I (P00803 whole entry): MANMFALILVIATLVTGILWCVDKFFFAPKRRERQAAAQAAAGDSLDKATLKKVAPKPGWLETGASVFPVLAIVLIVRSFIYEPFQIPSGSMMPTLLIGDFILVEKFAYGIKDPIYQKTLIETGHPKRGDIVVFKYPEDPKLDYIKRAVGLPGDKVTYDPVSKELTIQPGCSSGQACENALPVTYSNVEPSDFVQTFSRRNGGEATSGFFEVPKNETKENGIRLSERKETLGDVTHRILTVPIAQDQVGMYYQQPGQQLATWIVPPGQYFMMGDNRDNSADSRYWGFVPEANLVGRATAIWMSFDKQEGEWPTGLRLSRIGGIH
How it was run: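 Enzyme extracted from the membrane fraction with 1% reduced Triton X-100 and purified by metal-chelation chromatography in 0.5% detergent. Enzyme (final ~50 nM) was pre-incubated with compound for 10 min at 22 °C. The linear rise in EDANS donor fluorescence (dabcyl acceptor) was then followed at 22 °C for 2 h. IC50 came from non-linear regression of sigmoidal rate-versus-concentration curves.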

[1] = target: Signal peptidase I (Escherichia coli K-12) (UniProt P00803); experiment: (§1) Inhibition of full length Escherichia coli His6-tagged LepB expressed in Escherichia coli C43(DE3) assessed as residual activity at 2.5 uM using dabcyl-VEVGGTATAGAFSRPGLE-(EDANS) as substrate preincubated for 10 mins followed by substrate addition measured for 2 hrs by FRET assay relative to control
Sequence of Signal peptidase I (Escherichia coli K-12) (P00803 whole entry): as above
How it was run: (§2)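 Enzyme came from the membrane fraction, extracted with 1% reduced Triton X-100 and purified by metal-chelation chromatography in 0.5% detergent. FRET pair was dabcyl acceptor and EDANS donor. EcLepB (final about 50 nM) was pre-incubated with compound 10 min at 22 °C. Reaction was then run with 8 µM substrate, following the linear fluorescence increase at 22 °C for 2 h.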

[2] = target: Signal peptidase I (Escherichia coli K-12) (UniProt P00803); experiment: Inhibition of full length Escherichia coli His6-tagged LepB expressed in Escherichia coli C43(DE3) assessed as residual activity at 5 uM using dabcyl-VEVGGTATAGAFSRPGLE-(EDANS) as substrate preincubated for 10 mins followed by substrate addition measured for 2 hrs by FRET assay relative to control; how it was run: as §2
[3] = target: Signal peptidase I (Escherichia coli K-12) (UniProt P00803); experiment: Inhibition of full length Escherichia coli His6-tagged LepB expressed in Escherichia coli C43(DE3) at 100 uM using dabcyl-VEVGGTATAGAFSRPGLE-(EDANS) as substrate preincubated for 10 mins followed by substrate addition measured for 2 hrs by FRET assay relative to control; how it was run: as §2
[4] = target: Signal peptidase I (Escherichia coli K-12) (UniProt P00803); experiment: as §1, with “0.002” for “2.5”; how it was run: as §2
[5] = target: Signal peptidase I (Escherichia coli K-12) (UniProt P00803); experiment: as §1, with “0.005” for “2.5”; how it was run: as §2
[6] = target: Signal peptidase I (Escherichia coli K-12) (UniProt P00803); experiment: as §1, with “1.25” for “2.5”; how it was run: as §2
[7] = target: Signal peptidase I (Escherichia coli K-12) (UniProt P00803); experiment: as §1, with “0.625” for “2.5”; how it was run: as §2
[8] = target: Signal peptidase I (Escherichia coli K-12) (UniProt P00803); experiment: as §1, with “0.313” for “2.5”; how it was run: as §2
[9] = target: Signal peptidase I (Escherichia coli K-12) (UniProt P00803); experiment: as §1, with “0.156” for “2.5”; how it was run: as §2
[10] = target: Signal peptidase I (Escherichia coli K-12) (UniProt P00803); experiment: as §1, with “0.078” for “2.5”; how it was run: as §2
[11] = target: Signal peptidase I (Escherichia coli K-12) (UniProt P00803); experiment: as §1, with “0.039” for “2.5”; how it was run: as §2
[12] = target: Signal peptidase I (Escherichia coli K-12) (UniProt P00803); experiment: as §1, with “0.02” for “2.5”; how it was run: as §2
[13] = target: Signal peptidase I (Escherichia coli K-12) (UniProt P00803); experiment: as §1, with “0.01” for “2.5”; how it was run: as §2
[14] = target: Signal peptidase I (Escherichia coli K-12) (UniProt P00803); experiment: as §1, with “0.001” for “2.5”; how it was run: as §2
[15] = target: Signal peptidase I (Escherichia coli K-12) (UniProt P00803); experiment: as §1, with “0.0005” for “2.5”; how it was run: as §2
Escherichia coli [16] = experiment: Antibacterial activity against wild type Escherichia coli ATCC 25922 after 16 to 20 hrs by broth microdilution assay; assay type: functional
How it was run: (§3)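 MIC by broth microdilution in cation-adjusted Mueller-Hinton II medium, following EUCAST and CLSI guidelines; panel of Gram-negative strains plus S. aureus ATCC 29213.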

Escherichia coli [17] = experiment: Antibacterial activity against Escherichia coli CH3130 harboring tolC deletion mutant after 16 to 20 hrs by broth microdilution assay; assay type: functional
How it was run: (§4)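 Broth microdilution MIC in cation-adjusted Mueller-Hinton II medium, following EUCAST and CLSI guidelines; tested on a panel of Gram-negative strains plus S. aureus ATCC 29213 (wild-type).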

Escherichia coli [18] = experiment: Antibacterial activity against Escherichia coli D22 harboring lpxC mutant after 16 to 20 hrs by broth microdilution assay; assay type: functional; how it was run: as §4
Pseudomonas aeruginosa [19] = experiment: Antibacterial activity against wild type Pseudomonas aeruginosa PAO1 after 16 to 20 hrs by broth microdilution assay; assay type: functional; how it was run: as §3
Pseudomonas aeruginosa [20] = experiment: Antibacterial activity against wild type Pseudomonas aeruginosa PAO750 harboring efflux defective mutant after 16 to 20 hrs by broth microdilution assay; assay type: functional; how it was run: as §4
Klebsiella pneumoniae = experiment: Antibacterial activity against wild type Klebsiella pneumoniae […] after 16 to 20 hrs by broth microdilution assay; assay type: functional; how it was run: as §3
Staphylococcus aureus = experiment: Antibacterial activity against wild type Staphylococcus aureus ATCC 29213 after 16 to 20 hrs by broth microdilution assay; assay type: functional; how it was run: as §3
Acinetobacter baumannii = experiment: Antibacterial activity against wild type Acinetobacter baumannii ATCC 19606 after 16 to 20 hrs by broth microdilution assay; assay type: functional; how it was run: as §3
[21] = Cytotoxicity against human HepG2 cells assessed as reduction in cell viability after 72 hrs by fluorescein diacetate dye based fluorometric microculture assay; assay type: toxicity
How it was run: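 FMCA on HepG2 cells read at 72 h. Survival index (%) is fluorescence in test wells as percent of control cultures, with blank values subtracted. IC50 was obtained by non-linear regression of log concentration-effect curves.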

[22] = Hemolytic activity against human RBC at 100 uM after 45 mins by spectrophotometric method relative to control; assay type: ADME, cell-based, Erythrocyte; settings: red blood cells (RBC), read-out: Activity
How it was run: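 Hemolysis was tested using red blood cells from heparinized human blood.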

SMILES: CCCCCCc1ccc(-c2ccc(C(=O)N3CCC[C@H]3C(=O)N[C@H](C(=O)N[C@@H](C)C(=O)N[C@@H](CC(N)=O)C(=O)N[C@@H](C)B3O[C@@H]4C[C@@H]5C[C@@H](C5(C)C)[C@]4(C)O3)[C@H](C)O)cc2)cc1
IC50 (Signal peptidase I): 12 nM | Activity [1]: 7.64% | Activity [2]: 11.2% | inhibition [3]: > 50% | Activity [4]: 92.8% | Activity [5]: 82.2% | Activity [6]: 11.4% | Activity [7]: 16% | Activity [8]: 17.4% | Activity [9]: 16.9% | Activity [10]: 11.5% | Activity [11]: 16.8% | Activity [12]: 51.2% | Activity [13]: 57% | Activity [14]: 94.4% | Activity [15]: 100% | MIC (Escherichia coli [16]): > 64 µg/mL | MIC (Escherichia coli [17]): 64 µg/mL (≈ 73.5 µM) | MIC (Escherichia coli [18]): 16 µg/mL (≈ 18.4 µM) | MIC (Pseudomonas aeruginosa [19]): > 64 µg/mL | MIC (Pseudomonas aeruginosa [20]): > 64 µg/mL | MIC (Klebsiella pneumoniae): > 64 µg/mL | MIC (Staphylococcus aureus): 4 µg/mL (≈ 4.59 µM) | MIC (Acinetobacter baumannii): > 64 µg/mL | IC50 at 72 h [21]: 4700 nM | hemolysis at 0.75 h, 100 µM [22]: 1.1%

inhibition [3]: 13.3%
SMILES: CC(=O)N[C@@H](C)C(=O)N[C@@H](CC(N)=O)C(=O)N[C@@H](C)C(=O)C(=O)NC(C)(C)C

inhibition [3]: 38%
SMILES: CCCCCCCCCC(=O)N1CCC[C@H]1C(=O)N[C@H](C(=O)N[C@@H](C)C(=O)N[C@@H](CC(N)=O)C(=O)N[C@@H](C)C(=O)O)[C@H](C)O

inhibition [3]: 31.5%
SMILES: CCCCCCCCCC(=O)N1CCC[C@H]1C(=O)N[C@H](C(=O)N[C@@H](C)C(=O)N[C@@H](CC(N)=O)C(=O)N[C@@H](C)C(=O)C(=O)NC(C)(C)C)[C@H](C)O

inhibition [3]: 35.8%
SMILES: CNC(=O)[C@@H]1CCCN1C(=O)[C@H](C)NC(=O)[C@H](CC(N)=O)NC(=O)[C@H](C)NC(=O)[C@@H](NC(=O)[C@@H]1CCCN1C(C)=O)[C@H](C)O

inhibition [3]: 32.3%
SMILES: CC(=O)N1CCC[C@H]1C(=O)N[C@H](C(=O)N[C@@H](C)C(=O)N[C@@H](CC(N)=O)C(=O)N[C@@H](C)C(=O)C(=O)NCc1cccc2ccccc12)[C@H](C)O

inhibition [3]: 26%
SMILES: CC(=O)N1CCC[C@H]1C(=O)N[C@H](C(=O)N[C@@H](C)C(=O)N[C@@H](CC(N)=O)C(=O)N[C@@H](C)B1O[C@@H]2C[C@@H]3C[C@@H](C3(C)C)[C@]2(C)O1)C(C)O (single isomer, unassigned)

inhibition [3]: 31%
SMILES: CC(=O)N[C@@H](C)C(=O)C(=O)NCc1cccc2ccccc12
